Experimental data taken from ChEMBL document CHEMBL3124900, “Discovery and early clinical evaluation of BMS-605339, a potent and orally efficacious tripeptidic acylsulfonamide NS3 protease inhibitor for the treatment of hepatitis C virus infection” (J Med Chem, 2014).

What was measured:
[1] = Cytotoxicity against human HuH7 cells; type: cell-based; settings: Huh-7 cells
[2] = system: Liver; test: Drug uptake in intraduodenally dosed Sprague-Dawley rat liver measured per gm of tissue over 4 hrs by LC/MS/MS analysis; type: ADME, organism-based; settings: in vivo, other
How it was run: (§1)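 Abbreviated rat screen: surgically prepared rats were dosed intraduodenally. Plasma was sampled over 4 h, and liver was collected at the 4 h end point. Plasma was precipitated with two volumes of ACN plus internal standard. Liver was weighed and homogenized in 2 volumes of 20% Hanks buffered salt solution/80% ACN. Both were quantified by LC/MS/MS.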

[3] = system: Hepatitis C virus; test: Antiviral activity against Hepatitis C virus genotype 1b Con1 after 4 days by cell-based replicon assay; type: functional, organism-based, Hepacivirus hominis; settings: isolate Con1, 96 h
[4] = (§2) AUC in intraduodenally dosed Sprague-Dawley rat plasma measured over 4 hrs by LC/MS/MS analysis; type: ADME, organism-based; set-up: time < 4 hr, route intraduodenal; settings: Sprague-Dawley, plasma; how it was run: as §1
[5] = Inhibition of Hepatitis C virus genotype 1a H77 recombinant NS3/4A protease expressed in Escherichia coli BL21 (DE3) cell using Ac-Asp-Glu-Asp(EDANS)-Glu-Glu-Abu[C(O)-O]-Ala-Ser-Lys(DABCYL)-NH2 as substrate by FRET assay; set-up: species or system Hepatitis C virus (isolate H77)
[6] = Oral bioavailability in Sprague-Dawley rat at 15 mg/kg administered via gavage by LC/MS/MS analysis; type: ADME, organism-based; settings: in vivo
[7] = AUC in Sprague-Dawley rat at 15 mg/kg, po administered via gavage by LC/MS/MS analysis; type: ADME, organism-based; set-up: dose 15 mg/kg, route oral; settings: plasma
[8] = Whole body plasma clearance in Sprague-Dawley rat at 5 mg/kg, iv by LC/MS/MS analysis; type: ADME, organism-based; set-up: dose 5 mg/kg, route intravenous
[9] = Apparent terminal half life in Sprague-Dawley rat at 5 mg/kg, iv by LC/MS/MS analysis; type: ADME, organism-based; set-up: dose 5 mg/kg, route intravenous; settings: in vivo, read-out: betat1/2(app) (converted)
[10] = system: Plasma; test: as §2; type: ADME, organism-based; set-up: time < 4 hr, route intraduodenal; settings: in vivo, other, 4 h, BLD = below limit of detection; how it was run: as §1

| Structure (SMILES) | Drug uptake [2] [ng] | EC50 [3] [nM] | AUC at 4 h [4] [µM·h] | IC50 [5] [nM] | bioavailability [6] [%] | AUC [7] [µM·h] | clearance [8] [mL/min/kg] | half-life [9] [h] | Drug uptake ([2]; BLD = below limit of detection) | AUC [10] | CC50 [1] [nM] |
| --- | --- | --- | --- | --- | --- | --- | --- | --- | --- | --- | --- |
| C=C[C@@H]1C[C@]1(NC(=O)[C@@H]1C[C@@H](Oc2nccc3cc(OC)ccc23)CN1C(=O)[C@@H](NC(=O)O[C@H]1CCOC1)C(C)(C)C)C(=O)NS(=O)(=O)C1CC1 | – | 70 | – | 9 | 3 | 0.13 | 49 | 0.67 | – | – | > 100000 |
| C=C[C@@H]1C[C@]1(NC(=O)[C@@H]1C[C@@H](Oc2cncc3cc(OC)ccc23)CN1C(=O)[C@@H](NC(=O)OC(C)(C)C)C(C)(C)C)C(=O)NS(=O)(=O)C1CC1 | 1205 | 42 | 0.38 | 2 | – | – | – | – | – | – | > 100000 |
| C=C[C@@H]1C[C@]1(NC(=O)[C@@H]1C[C@@H](Oc2nccc3cc(OC)ccc23)CN1C(=O)[C@@H](NC(=O)OC(C)(C)C)C(C)C)C(=O)NS(=O)(=O)C1CC1 | – | 33 | – | 2 | 28 | 10.5 | 7.8 | 2.9 | – | – | > 100000 |
| C=C[C@@H]1C[C@]1(NC(=O)[C@@H]1C[C@@H](Oc2nccc3cc(F)ccc23)CN1C(=O)[C@@H](NC(=O)OC(C)(C)C)C(C)(C)C)C(=O)NS(=O)(=O)C1CC1 | 69560 | 117 | 1.46 | 87 | – | – | – | – | – | – | > 100000 |
| C=C[C@@H]1C[C@]1(NC(=O)[C@@H]1C[C@@H](Oc2nccc3ccccc23)CN1C(=O)[C@@H](NC(=O)OC(C)(C)C)C(C)(C)C)C(=O)NS(=O)(=O)C1CC1 | 28094 | 60 | 0.75 | 7 | – | 2.67 | 19 | 2.2 | – | – | > 100000 |
| C=C[C@@H]1C[C@]1(NC(=O)[C@@H]1C[C@@H](Oc2ccc3ccccc3n2)CN1C(=O)[C@@H](NC(=O)OC(C)(C)C)C(C)(C)C)C(=O)NS(=O)(=O)C1CC1 | 52094 | 268 | 0.279 | 23 | – | – | – | – | – | – | – |
| C=C[C@@H]1C[C@]1(NC(=O)[C@@H]1C[C@@H](Oc2nccc3cc(OC)ccc23)CN1C(=O)[C@@H](NC(=O)OC(C)(C)C)C(C)(C)C)C(=O)O | – | 2000 | – | 247 | – | – | – | – | BLD | BLD | > 100000 |
| C=C[C@@H]1C[C@]1(NC(=O)[C@@H]1C[C@@H](Oc2ncc(C)c3ccccc23)CN1C(=O)[C@@H](NC(=O)OC(C)(C)C)C(C)(C)C)C(=O)NS(=O)(=O)C1CC1 | 97240 | 50 | 0.2 | 1 | – | – | – | – | – | – | 71000 |
| C=C[C@@H]1C[C@]1(NC(=O)[C@@H]1C[C@@H](Oc2nccc3c(C)cccc23)CN1C(=O)[C@@H](NC(=O)OC(C)(C)C)C(C)(C)C)C(=O)NS(=O)(=O)C1CC1 | 160300 | 40 | 6.36 | 5 | – | – | – | – | – | – | 89000 |

Stronger by EC50 [3], values ahead:

| Drug uptake [2] [ng] | EC50 [3] [nM] | AUC at 4 h [4] [µM·h] | IC50 [5] [nM] | bioavailability [6] [%] | AUC [7] [µM·h] | clearance [8] [mL/min/kg] | half-life [9] [h] | Drug uptake ([2]; BLD = below limit of detection) | AUC [10] | Structure (SMILES) | CC50 [1] [nM] |
| --- | --- | --- | --- | --- | --- | --- | --- | --- | --- | --- | --- |
| 156 | 32 | 0.009 | 1 | – | – | – | – | – | – | C=C[C@@H]1C[C@]1(NC(=O)[C@@H]1C[C@@H](Oc2cc(-c3ccccc3)nc3cc(OC)ccc23)CN1C(=O)[C@@H](NC(=O)OC)C(C)(C)C)C(=O)NS(=O)(=O)C1CC1 | – |
| 1018 | 26 | 0.46 | 3 | – | – | – | – | – | – | C=C[C@@H]1C[C@]1(NC(=O)[C@@H]1C[C@@H](Oc2nccc3cc(N4CCOCC4)ccc23)CN1C(=O)[C@@H](NC(=O)OC(C)(C)C)C(C)(C)C)C(=O)NS(=O)(=O)C1CC1 | > 100000 |
| 620 | 26 | 0.015 | 5 | – | – | – | – | – | – | C=C[C@@H]1C[C@]1(NC(=O)[C@@H]1C[C@@H](Oc2ccnc3cc(OC)ccc23)CN1C(=O)[C@@H](NC(=O)OC(C)(C)C)C(C)(C)C)C(=O)NS(=O)(=O)C1CC1 | – |
| 51260 | 25 | 2.36 | 1 | 9 | 3.74 | 6 | 2.2 | – | – | C=C[C@@H]1C[C@]1(NC(=O)[C@@H]1C[C@@H](Oc2nccc3c(OC)cccc23)CN1C(=O)[C@@H](NC(=O)OC(C)(C)C)C(C)(C)C)C(=O)NS(=O)(=O)C1CC1 | > 100000 |
| 36160 | 25 | 5.5 | 1 | 6 | 2.08 | 7 | 6.6 | – | – | C=C[C@@H]1C[C@]1(NC(=O)[C@@H]1C[C@@H](Oc2nccc3c(Cl)cccc23)CN1C(=O)[C@@H](NC(=O)OC(C)(C)C)C(C)(C)C)C(=O)NS(=O)(=O)C1CC1 | 38000 |
| – | 22 | – | 6 | 4 | 0.58 | 17 | 4.2 | – | – | CC[C@@H]1C[C@]1(NC(=O)[C@@H]1C[C@@H](Oc2nccc3cc(OC)ccc23)CN1C(=O)[C@@H](NC(=O)OC(C)(C)C)C(C)(C)C)C(=O)NS(=O)(=O)C1CC1 | > 100000 |
| 2319 | 18 | 0.11 | 2 | – | – | – | – | – | – | C=C[C@@H]1C[C@]1(NC(=O)[C@@H]1C[C@@H](Oc2ncnc3cc(OC)ccc23)CN1C(=O)[C@@H](NC(=O)OC(C)(C)C)C(C)(C)C)C(=O)NS(=O)(=O)C1CC1 | > 100000 |
| 14630 | 12 | 1.83 | 3 | – | – | – | – | – | – | C=C[C@@H]1C[C@]1(NC(=O)[C@@H]1C[C@@H](Oc2nccc3cc(OCC)ccc23)CN1C(=O)[C@@H](NC(=O)OC(C)(C)C)C(C)(C)C)C(=O)NS(=O)(=O)C1CC1 | 74000 |
| 72910 | 4 | 1.11 | 1 | – | – | – | – | – | – | C=C[C@@H]1C[C@]1(NC(=O)[C@@H]1C[C@@H](Oc2nc(-c3ccccc3)cc3cc(OC)ccc23)CN1C(=O)[C@@H](NC(=O)OC(C)(C)C)C(C)(C)C)C(=O)NS(=O)(=O)C1CC1 | 13000 |
| – | 2 | – | 1 | 2 | 0.194 | 27 | 3.1 | – | – | C=C[C@@H]1C[C@]1(NC(=O)[C@@H]1C[C@@H](Oc2ncc(OC)c3cc(OC)ccc23)CN1C(=O)[C@@H](NC(=O)OC(C)(C)C)C(C)(C)C)C(=O)NS(=O)(=O)C1CC1 | 45000 |
